In ChEMBL document CHEMBL4725355, “Design, Synthesis, and Preclinical Evaluation of 3-Methyl-6-(5-thiophenyl)-1,3-dihydro-imidazo[4,5-b]pyridin-2-ones as Selective GluN2B Negative Allosteric Modulators for the Treatment of Mood Disorders” (J Med Chem, 2020):
pIC50, pKi: −log10 of the molar value. ≈ marks a conversion by molar mass, not a printed value.

Legend:
Cytochrome P450 2C19 = Cytochrome P450 2C19 (Homo sapiens, UniProt P33261); experiment: Inhibition of CYP2C19 in human liver microsomes using S-mephenytoin as substrate measured after 15 mins by LC-MS/MS analysis; type: ADME
Chain of Cytochrome P450 2C19 (P33261 whole entry, canonical isoform): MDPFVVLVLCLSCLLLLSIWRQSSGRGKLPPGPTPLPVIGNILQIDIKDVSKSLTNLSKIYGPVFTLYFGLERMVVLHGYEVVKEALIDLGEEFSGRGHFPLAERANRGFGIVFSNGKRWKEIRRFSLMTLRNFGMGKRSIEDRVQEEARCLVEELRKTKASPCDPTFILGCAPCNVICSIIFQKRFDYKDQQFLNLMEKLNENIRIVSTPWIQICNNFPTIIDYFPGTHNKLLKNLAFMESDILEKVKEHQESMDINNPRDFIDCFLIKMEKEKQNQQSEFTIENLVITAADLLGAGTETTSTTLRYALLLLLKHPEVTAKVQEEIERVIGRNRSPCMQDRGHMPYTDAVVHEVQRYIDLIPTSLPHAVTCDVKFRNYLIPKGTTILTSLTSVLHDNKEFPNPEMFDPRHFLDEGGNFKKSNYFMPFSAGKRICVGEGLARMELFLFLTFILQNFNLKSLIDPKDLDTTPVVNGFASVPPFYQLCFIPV
Procedure, shortened: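 Human liver microsomes incubated with isoform-specific probe substrates and the test compound at concentrations up to 20 µM. IC50 derived from inhibition of metabolite formation; mean of two independent experiments, with known specific inhibitors as positive controls.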

[1] = Efflux ratio of apparent permeability across basolateral to apical side over apical to basolateral side in MDCK-MDR1 cells at 5 uM measured after 60 mins by LC-MS/MS analysis; type: ADME, cell-based, Canis lupus familiaris; conditions: dog
Procedure, shortened: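 MDCK-MDR1 cells, passages 6-30, seeded at 3.4×10^5 cells/cm² and cultured 3 days. Test compound at 5 µM final (1% DMSO) in HBSS, pH 7.4, applied to the donor side. A→B and B→A runs at 37 °C for 60 min, in duplicate, quantified by LC/MS/MS. Efflux ratio taken as B-A/A-B; monolayer integrity checked by lucifer yellow.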

[2] = Ratio of Cmax in Sprague-Dawley rat at 125 mg/kg, po administered via gavage after 24 hrs using HPMC formulation by LC-MS/MS analysis to EC70 for ex vivo receptor occupancy at GluN2B in po dosed Sprague-Dawley rat assessed as 3-[3H] 1-(azetidin-1-yl)-2-[6-(4-fluoro-3-methyl-phenyl)pyrrolo[3,2-b]pyridin-1-yl]-ethanone labelling; type: ADME, organism-based
[3] = Oral bioavailability in Sprague-Dawley rat at 2.5 mg/kg using 1:1 PEG-400/water formulation by LC-MS/MS analysis; type: ADME, organism-based; conditions: in vivo
Procedure, shortened: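 Rats dosed 0.5 mg/kg i.v. and 2.5 mg/kg p.o., n=3 ± SD. Default vehicle is 20% HP-β-CD; one PK set used 1:1 PEG400/water and another 30% SBE-β-CD.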

[4] = Tmax in Sprague-Dawley rat brain at 3 mg/kg, po by LC-MS/MS analysis; type: ADME, organism-based
Procedure, shortened: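 Rats dosed orally at 3 mg/kg in 20% HP-β-CD. Brain concentrations were measured over a 6 h time course (0.5, 2, 6 h) alongside ex vivo GluN2B occupancy, n=2.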

[5] = Displacement of 3-[3H] 1-(azetidin-1-yl)-2-[6-(4-fluoro-3-methyl-phenyl)pyrrolo[3,2-b]pyridin-1-yl]ethanone from GluN1a/GluN2B receptor in […] measured after 2 hrs by liquid scintillation counting method; type: tissue-based, Cortex
[6] = Drug level in Sprague-Dawley rat brain cerebellum at 0.03 mg/kg, iv after 120 min by LC-MS/MS analysis; type: ADME, organism-based; conditions: read-out: Drug uptake
Procedure, shortened: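 Rats (n=3 per group) received a single IV dose of 0.03 mg/kg in 50% (w/v) PEG/water at pH 7.4 and were sacrificed at 5, 10, 30, 60 and 120 min. Cerebellum, cortex, striatum and hippocampus were weighed, homogenized and analyzed by LC-MS/MS, with levels normalized to tissue weight.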

[7] = Solubility of compound in simulated gastric fluid at pH 1.2 measured after 3 days; type: physicochemical; conditions: time 3 day
Procedure, shortened: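 Solubility in aqueous buffer at pH 2 and pH 7, and in simulated gastric and intestinal fluids.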

[8] = AUC (infinity) in dog at 0.1 mg/kg, iv by LC-MS/MS analysis; type: ADME, organism-based, Canis lupus familiaris; parameters: time infinity, route intravenous, dose 0.1 mg/kg; conditions: in vivo
[9] = Clearance in monkey at 0.1 mg/kg, iv by LC-MS/MS analysis; type: ADME, organism-based, Macaca mulatta; conditions: rhesus monkey, in vivo
[10] = Oral bioavailability in monkey at 0.5 mg/kg by LC-MS/MS analysis; type: ADME, organism-based, Macaca mulatta; conditions: rhesus monkey, in vivo
[11] = Tmax in Sprague-Dawley rat at 0.5 mg/kg, iv or 2.5 mg/kg, po using 1:1 PEG-400/water formulation by LC-MS/MS analysis; type: ADME, organism-based; conditions: in vivo
Procedure, shortened: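 Rat PK at 0.5 mg/kg i.v. and 2.5 mg/kg p.o., vehicle 1:1 PEG400/water. n=3, values given as mean ± SD.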

[12] = Clearance in Sprague-Dawley rat at 0.5 mg/kg, iv by LC-MS/MS analysis; type: ADME, organism-based; conditions: in vivo
Procedure, shortened: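 Rat PK with IV and PO dosing, n=3. The usual doses were 0.5 mg/kg IV and 2.5 mg/kg PO in 20% HP-β-CD. One compound was instead given at 0.1 mg/kg IV and 0.5 mg/kg PO.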

[13] = Tmax in Sprague-Dawley rat at 500 mg/kg, po administered via gavage after 24 hrs using HPMC formulation by LC-MS/MS analysis; type: ADME, organism-based; conditions: in vivo
Procedure, shortened: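 Single oral gavage of a 5% HPMC suspension at 125, 250, 500 or 1000 mg/kg to male Sprague Dawley rats, 3 per group. Plasma was sampled at 6 time points from 0.5 to 24 h.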

[14] = Tmax in Sprague-Dawley rat at 100 mg/kg, po administered via gavage after 24 hrs using nanosuspension formulation by LC-MS/MS analysis; type: ADME, organism-based; conditions: in vivo
Procedure, shortened: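 Single oral gavage of a nanosuspension (API:polymer 4:1), diluted with vehicle on the dosing day, at 100, 250 or 500 mg/kg to male Sprague Dawley rats, 3 per dose. Plasma was sampled from 0.5 to 24 h.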

[15] = molecular target: T1, Nuclear receptor subfamily 1 group I member 2 (Homo sapiens, UniProt O75469); experiment: Activation of human PXR expressed in human DPX2 cells assessed as induction of CYP3A by luciferase reporter gene assay relative to control; type: ADME, cell-based
T1 sequence (O75469 whole entry): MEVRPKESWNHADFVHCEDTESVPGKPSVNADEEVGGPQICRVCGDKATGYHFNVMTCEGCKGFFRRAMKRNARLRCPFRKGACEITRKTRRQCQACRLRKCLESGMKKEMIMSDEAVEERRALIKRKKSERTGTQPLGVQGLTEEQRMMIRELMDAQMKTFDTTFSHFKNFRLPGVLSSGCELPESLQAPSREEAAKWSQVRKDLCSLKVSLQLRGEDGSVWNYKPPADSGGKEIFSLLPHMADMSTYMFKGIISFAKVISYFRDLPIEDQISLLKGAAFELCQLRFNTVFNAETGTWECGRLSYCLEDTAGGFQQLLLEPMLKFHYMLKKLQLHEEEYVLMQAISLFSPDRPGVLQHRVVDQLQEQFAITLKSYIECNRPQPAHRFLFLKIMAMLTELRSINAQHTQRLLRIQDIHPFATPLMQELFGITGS
Procedure, shortened: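 Luciferase reporter lines were used. DPX2 is HepG2 carrying human PXR plus a CYP3A4 promoter-luciferase construct. 1A2-DRE carries human AhR plus a CYP1A2 promoter with 3 DRE copies. Luminescence was read with ONE-Glo. Activation was expressed relative to rifampicin (PXR) or omeprazole (AhR).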

[16] = AUC (0 to 24 hrs) in Sprague-Dawley rat at 125 mg/kg, po administered via gavage after 24 hrs using HPMC formulation by LC-MS/MS analysis; type: ADME, organism-based; parameters: route oral, dose 125 mg/kg, time <=24; conditions: in vivo
Procedure, shortened: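 Single oral gavage dose to male Sprague Dawley rats, 3 per dose level. Vehicles were a standard suspension in 5% HPMC (125, 250, 500 or 1000 mg/kg) or a nanosuspension (API:polymer 4:1), with stock diluted in vehicle on the day of dosing (100, 250 or 500 mg/kg). Blood was sampled at time points from 0.5 to 24 h.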

[17] = AUC (infinity) in Sprague-Dawley rat at 0.5 mg/kg, iv or 2.5 mg/kg, po using 1:1 PEG-400/water formulation by LC-MS/MS analysis; type: ADME, organism-based; parameters: dose 2.5 mg/kg; conditions: in vivo
Procedure, shortened: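 Rat IV/PO PK at 0.5 mg/kg IV and 2.5 mg/kg PO, dosed in 1:1 PEG400/water, n=3.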

pIC50 (Cytochrome P450 2C19): < 4.30
efflux ratio at 1 h, 5 µM [1]: 2.1
Ratio [2]: 6
bioavailability [3]: 132%
Tmax [4]: 0.5 h
pKi [5]: 7.82
concentration at 2 h [6]: 6.9 ng/mL
solubility at 72 h [7]: 4.4 µM (≈ 1.74 µg/mL)
AUC(0-inf) [8]: 126 ng·h/mL
clearance [9]: 9 mL/min/kg
bioavailability [10]: 41%
Tmax [11]: 1.3 h
clearance [12]: 30 mL/min/kg
Tmax [13]: 1 h
Tmax [14]: 2.7 h
Activity [15]: < 20%
AUC(0-t) [16]: 22800 ng·h/mL
AUC(0-inf) [17]: 1830 ng·h/mL
SMILES: Cn1c(=O)n(CC(=O)N2CCC2)c2cc(-c3ccc(C(F)(F)F)s3)cnc21
